Consider 4 molecules from paper PMC9328817 (Journal of Food and Drug Analysis, 2016).

Where a SMILES comes first, the peptide text is derived from it.

One data set concerns HepG2 cells. As to the kind of experiment: MTT viability assay. Format: cell-based. The conditions noted are these: for Inhibitory effect on the growth of HepG2 cancer cells (in words): 0-1 mg/mL; for Growth inhibition of HepG2 cells: highest concentration tested 1 mg/mL, 24, 48 and 72 hours. A digest of the protocol:
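HepG2 cells were grown in DMEM with 10% FBS, L-glutamine and 1% penicillin/streptomycin at 37°C, humidified, 5% CO2, and treated in log phase at 80% confluence. After seeding and 24 h incubation, cells received peptides at 0–1 mg/mL for 24, 48 or 72 h. MTT was added (4 h, dark, 37°C), DMSO was added, and A570 was read against untreated cells.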
On the technique in general: Formazan colour is commonly taken as a measure of viable cells.

The next data set has as its system cancer cell growth. The conditions noted are these: cited from earlier work.

On to `CC(C)C[C@H](NC(=O)CNC(=O)[C@@H](N)CCCNC(=N)N)C(=O)N[C@@H](Cc1c[nH]cn1)C(=O)N1CCC[C@H]1C(=O)N[C@H](C(=O)N1CCC[C@H]1C(=O)N[C@@H](CCC(N)=O)C(=O)O)C(C)C` [RQ-8] (H-RGLHPVPQ-OH), for which, in the data set with HepG2 cells, the “Inhibitory effect on the growth of HepG2 cancer cells (in words)” value is given as “no significant inhibitory effects” and the “Growth inhibition of HepG2 cells” value is given as “about 20%”.
On the same counts, the results for `CC(C)C[C@H](NC(=O)[C@H](CCCNC(=N)N)NC(=O)[C@H](Cc1c[nH]cn1)NC(=O)[C@H](CC(C)C)NC(=O)[C@H](CCC(=O)O)NC(=O)[C@H](CCC(=O)O)NC(=O)[C@H](CC(C)C)NC(=O)[C@@H](N)Cc1ccc(O)cc1)C(=O)N[C@@H](CC(N)=O)C(=O)N[C@@H](C)C(=O)NCC(=O)N[C@@H](Cc1ccc(O)cc1)C(=O)O` [YY-11] (H-YLEELHRLNAGY-OH) are “no significant inhibitory effects” and “about 20%”.
For `CC(C)C[C@H](NC(=O)[C@H](CCC(N)=O)NC(=O)[C@H](CC(=O)O)NC(=O)[C@H](CCC(N)=O)NC(=O)[C@H](CCC(N)=O)NC(=O)[C@H](CCC(=O)O)NC(=O)[C@H](CC(=O)O)NC(=O)[C@H](CCC(=O)O)NC(=O)[C@@H](NC(=O)[C@H](CCC(N)=O)NC(=O)[C@H](CCC(N)=O)NC(=O)[C@H](CCC(N)=O)NC(=O)[C@H](CCC(=O)O)NC(=O)[C@H](CCC(=O)O)NC(=O)[C@@H](N)CC(C)C)[C@@H](C)O)C(=O)O` [LL-15] (H-LEEQQQTEDEQQDQL-OH), in that order: “no significant inhibitory effects” and “about 20%”.

B1: lactoferrin: iron-binding multifunctional protein in camel milk (protein, UniProt Q9TUM0 20-708, looked up)
Lactotransferrin: ASKKSVRWCTTSPAESSKCAQWQRRMKKVRGPSVTCVKKTSRFECIQAISTEKADAVTLDGGLVYDAGLDPYKLRPIAAEVYGTENNPQTHYYAVAIAKKGTNFQLNQLQGLKSCHTGLGRSAGWNIPMGLLRPFLDWTGPPEPLQKAVAKFFSASCVPCVDGKEYPNLCQLCAGTGENKCACSSQEPYFGYSGAFKCLQDGAGDVAFVKDSTVFESLPAKADRDQYELLCPNNTRKPVDAFQECHLARVPSHAVVARSVNGKEDLIWKLLVKAQEKFGRGKPSGFQLFGSPAGQKDLLFKDSALGLLRISSKIDSGLYLGSNYITAIRGLRETAAEVELRRAQVVWCAVGSDEQLKCQEWSRQSNQSVVCATASTTEDCIALVLKGEADALSLDGGYIYIAGKCGLVPVLAESQQSPESSGLDCVHRPVKGYLAVAVVRKANDKITWNSLRGKKSCHTAVDRTAGWNIPMGLLSKNTDSCRFDEFLSQSCAPGSDPRSKLCALCAGNEEGQNKCVPNSSERYYGYTGAFRCLAENVGDVAFVKDVTVLDNTDGKNTEQWAKDLKLGDFELLCLNGTRKPVTEAESCHLAVAPNHAVVSRIDKVAHLEQVLLRQQAHFGRNGRDCPGKFCLFQSKTKNLLFNDNTECLAKLQGKTTYEEYLGPQYVTAIAKLRRCSTSPLLEACAFLMR
For B1, the “Reduction of cancer cell growth” value in the data set with cancer cell growth is 56%.
